Legend:
Rattus norvegicus [1] = experiment: Diuretic effect was evaluated in the conscious female rat by natriuretic assay involving metabolic caging at dose 10 mg/kg; format: functional, Urine
Summary of the method: (§1)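 Rats housed singly in metabolic cages 1-2 days beforehand and acclimated to oral gavage with 3 mL/kg tap water; food and water withdrawn 2 h pre-test. Oral saline volume load, 25 mL/kg, then compound by gavage as 1% CMC suspension (1 mL/kg); 1% CMC vehicle control. Six rats per group. 5 h urine collected; volume, Na+, K+ measured. Outliers >2 SD removed; ANOVA, Scheffe F test.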

Rattus norvegicus [2] = experiment: Diuretic effect was evaluated in the conscious female rat by natriuretic assay involving metabolic caging at dose 30 mg/kg; format: functional, Urine; summary of the method: as §1
Rattus norvegicus [3] = experiment: Diuretic effect was evaluated in the conscious female rat by natriuretic assay involving metabolic caging at dose 50 mg/kg; format: functional, Urine; summary of the method: as §1
Rattus norvegicus [4] = experiment: Kaliuretic effect was evaluated in the conscious female rat by natriuretic assay involving metabolic caging at dose 10 mg/kg; format: functional; summary of the method: as §1
Rattus norvegicus [5] = experiment: Kaliuretic effect was evaluated in the conscious female rat by natriuretic assay involving metabolic caging at dose 30 mg/kg; format: functional; summary of the method: as §1
Rattus norvegicus [6] = experiment: Kaliuretic effect was evaluated in the conscious female rat by natriuretic assay involving metabolic caging at dose 50 mg/kg; format: functional; summary of the method: as §1
Rattus norvegicus [7] = experiment: Natriuretic effect was evaluated in the conscious female rat by natriuretic assay involving metabolic caging at dose 10 mg/kg; format: functional; summary of the method: as §1
Rattus norvegicus [8] = experiment: Natriuretic effect was evaluated in the conscious female rat by natriuretic assay involving metabolic caging at dose 30 mg/kg; format: functional; summary of the method: as §1
Rattus norvegicus [9] = experiment: Natriuretic effect was evaluated in the conscious female rat by natriuretic assay involving metabolic caging at dose 50 mg/kg; format: functional; summary of the method: as §1
Rattus norvegicus [10] = experiment: Diuretic effect was evaluated in the conscious female rat by natriuretic assay involving metabolic caging at dose 20 mg/kg; format: functional, Urine; summary of the method: as §1
Rattus norvegicus [11] = experiment: Kaliuretic effect was evaluated in the conscious female rat by natriuretic assay involving metabolic caging at dose 20 mg/kg; format: functional; summary of the method: as §1
Rattus norvegicus [12] = experiment: Natriuretic effect was evaluated in the conscious female rat by natriuretic assay involving metabolic caging at dose 20 mg/kg; format: functional; summary of the method: as §1
Rattus norvegicus [13] = experiment: Diuretic effect was evaluated in the conscious female rat by natriuretic assay involving metabolic caging at dose 5 mg/kg; format: functional, Urine; summary of the method: as §1
Rattus norvegicus [14] = experiment: Natriuretic effect was evaluated in the conscious female rat by natriuretic assay involving metabolic caging at dose 5 mg/kg; format: functional; summary of the method: as §1
Rattus norvegicus [15] = experiment: Kaliuretic effect was evaluated in the conscious female rat by natriuretic assay involving metabolic caging at dose 5 mg/kg; format: functional; summary of the method: as §1

| Structure (SMILES) | Diuretic activity (Rattus norvegicus [1]) | Diuretic activity (Rattus norvegicus [2]) | Diuretic activity (Rattus norvegicus [3]) | Kaliuretic activity (Rattus norvegicus [4]) | Kaliuretic activity (Rattus norvegicus [5]) | Kaliuretic activity (Rattus norvegicus [6]) | Natriuretic activity (Rattus norvegicus [7]) | Natriuretic activity (Rattus norvegicus [8]) | Natriuretic activity (Rattus norvegicus [9]) | Diuretic activity (Rattus norvegicus [10]) | Kaliuretic activity (Rattus norvegicus [11]) | Natriuretic activity (Rattus norvegicus [12]) | Diuretic activity (Rattus norvegicus [13]) | Natriuretic activity (Rattus norvegicus [14]) | Kaliuretic activity (Rattus norvegicus [15]) |
| --- | --- | --- | --- | --- | --- | --- | --- | --- | --- | --- | --- | --- | --- | --- | --- |
| COc1ccc([C@@H]2Sc3ccccc3N(CCO)C[C@@H]2O)cc1 | 1.7 mL/g | 1.75 mL/g | 1.6 mL/g | <1 µM/g | <0.9 µM/g | 0.97 µM/g | <2 µM/g | <1.6 µM/g | <1.65 µM/g | – | – | – | – | – | – |
| COc1ccc([C@@H]2Sc3ccccc3N(CC(=O)O)C(=O)[C@@H]2OC(C)=O)cc1 | 1.92 mL/g | 2.25 mL/g | 2.1 mL/g | <0.9 µM/g | 1.2 µM/g | 1.25 µM/g | <2 µM/g | <2.1 µM/g | 1.7 µM/g | 1.75 mL/g | <1.08 µM/g | <1.55 µM/g | – | – | – |
| COc1ccc([C@@H]2Sc3ccccc3N(CCO)C(=O)[C@@H]2O)cc1 | 2.1 mL/g | – | 1.6 mL/g | 1.1 µM/g | – | <0.8 µM/g | <2.5 µM/g | – | <0.9 µM/g | 1.8 mL/g | <1.05 µM/g | <1.9 µM/g | 1.7 mL/g | <1.6 µM/g | 1 µM/g |
| COc1ccc([C@@H]2Sc3ccccc3N(CC(=O)O)C(=O)[C@@H]2O)cc1 | 2 mL/g | 2.1 mL/g | 1.85 mL/g | 1.1 µM/g | 1.07 µM/g | 1.23 µM/g | <2 µM/g | <2.1 µM/g | <1.95 µM/g | 1.7 mL/g | 1.15 µM/g | <1.6 µM/g | – | – | – |
| CCOC(=O)CN1C(=O)[C@H](O)[C@H](c2ccc(OC)cc2)Sc2ccccc21 | 1.7 mL/g | 1.5 mL/g | 1.3 mL/g | <1.1 µM/g | <0.75 µM/g | 1 µM/g | <2 µM/g | <1.6 µM/g | <1.25 µM/g | – | – | – | – | – | – |
| COc1ccc([C@@H]2Sc3ccccc3N(CCO)C(=O)[C@@H]2OC(C)=O)cc1 | 1.3 mL/g | – | – | 0.7 µM/g | – | – | <1.25 µM/g | – | – | 1.28 mL/g | <0.67 µM/g | <1.35 µM/g | – | – | – |
| COc1ccc([C@@H]2Sc3ccccc3N(CCOC(C)=O)C(=O)[C@@H]2OC(C)=O)cc1 | 1.3 mL/g | – | 1.3 mL/g | <0.95 µM/g | – | <0.7 µM/g | <1.35 µM/g | – | <1.55 µM/g | – | – | – | – | – | – |
| COc1ccc([C@@H]2Sc3ccccc3N(CCN(C)C)C(=O)[C@@H]2OC(C)=O)cc1 [DILTIAZEM] | 1.6 mL/g | – | – | <0.8 µM/g | – | – | <1.4 µM/g | – | – | 1.8 mL/g | 0.7 µM/g | <1.6 µM/g | – | – | – |
| NS(=O)(=O)c1cc(C(=O)O)c(NCc2ccco2)cc1Cl [FUROSEMIDE] | – | 2.6 mL/g | – | – | <1.6 µM/g | – | – | <2.5 µM/g | – | 1.3 mL/g | <1.1 µM/g | <1.1 µM/g | – | – | – |
